Assay results collected from several papers.
Lines come from different studies, so protocols differ.
Organism: Pseudomonas aeruginosa
Effect on: microbial growth

CCCCCCC#Cc1cncc(-c2nnc(SCc3cc([N+](=O)[O-])cc([N+](=O)[O-])c3)n2CCOC2OC(CN)C(O)C2O)c1 (stereo not shown)
MIC (broth dilution; DSM1128): > 64 µg/mL

CC1(C)S[C@@H]2[C@H](NC(=O)[C@H](N)c3ccc(O)cc3)C(=O)N2[C@H]1C(=O)O
MIC (broth dilution; ATCC27853): > 64 µg/mL

CC[C@H]1OC(=O)[C@H](C)[C@@H](O[C@H]2C[C@@](C)(OC)[C@@H](O)[C@H](C)O2)[C@H](C)[C@@H](O[C@@H]2O[C@H](C)C[C@H](N(C)C)[C@H]2O)[C@](C)(O)C[C@@H](C)CN(C)[C@H](C)[C@@H](O)[C@]1(C)O
MIC (ATCC27853): < 98 µg/mL

C[C@@H](O)[C@H]1C(=O)N2C(C(=O)O)=C(S[C@@H]3CN[C@H](C(=O)N(C)C)C3)[C@H](C)[C@H]12
MIC (ATCC27853; drug-resistant strain): 0.25 µg/mL

Cc1ccc2[nH]nc(-c3nnc(Nc4ccc(Br)cc4)s3)c2c1
MIC (ATCC27853): 243 µg/mL

CCCCCCCCCCCC[N+](C)(C)Cc1ccccc1
MIC (PAO1): 250 µM

COc1ccc2ccc(O)c(/C=N/[C@H]3CCCC[C@H]3/N=C/c3c(O)cccc3F)c2c1
MIC (broth dilution; clinical isolate): > 40 µM

Cc1ccc2[nH]nc(-c3nnc(Nc4cc(Cl)cc(Br)c4)s3)c2c1
MIC (ATCC27853): 224 µg/mL

CCCCCCC#Cc1cncc(-c2nnc(SCc3cc(C(F)(F)F)cc(C(F)(F)F)c3)n2CCCN)c1
MIC (broth dilution; DSM1128): > 64 µg/mL

CC(C)c1ccc(/C=C2\N=C(SCC(=O)O)N(c3ccccc3)C2=O)cc1
MIC (broth dilution; ATCC27 ATCC27853): 12 µg/mL

CNC(C)C1CCC(N)C(OC2C(N)CC(N)C(OC3OCC(C)(O)C(NC)C3O)C2O)O1 (stereo not shown)
MIC (broth dilution): 2 µg/mL

Cc1ccc2[nH]nc(-c3nnc(Nc4ccc(Cl)c(Br)c4)s3)c2c1
MIC (ATCC27853): 254 µg/mL

CCCCCCC#Cc1cncc(-c2nnc(SCc3ccc([N+](=O)[O-])o3)n2CCCN)c1
MIC (broth dilution; DSM1128): > 64 µg/mL

Cc1ccc2[nH]nc(-c3nnc(Nc4ccc(O)cc4)s3)c2c1
MIC (ATCC27853): 63.9 µg/mL

COc1ccc2ccc(O)c(/C=N/[C@H]3CCCC[C@H]3/N=C/c3ccc(OCCN4CCCCC4)cc3O)c2c1
MIC (broth dilution): > 40 µM

Cc1ccc2[nH]nc(-c3nnc(Nc4ccc(F)cc4)s3)c2c1
MIC (ATCC27853): 63.9 µg/mL

CNC(C)C1CCC(N)C(OC2C(N)CC(N)C(OC3OCC(C)(O)C(NC)C3O)C2O)O1 (stereo not shown)
MIC (broth dilution; ATCC27853): 2 µg/mL

COc1ccc2ccc(O)c(/C=N/[C@H]3CCCC[C@H]3/N=C/c3ccc(-c4ccccc4)cc3O)c2c1
MIC (broth dilution; clinical isolate): > 40 µM

C[C@@H](O)[C@H]1C(=O)N2C(C(=O)O)=C(S[C@@H]3CN[C@H](C(=O)N(C)C)C3)[C@H](C)[C@H]12
MIC (broth dilution; ATCC27853): 0.25 µg/mL

Cc1ccc2[nH]nc(-c3nnc(Nc4ccc(C(F)(F)F)cc4)s3)c2c1
MIC (ATCC27853): 126 µg/mL

CCCCCCC#Cc1cncc(-c2nnc(SCc3cc([N+](=O)[O-])cc([N+](=O)[O-])c3)n2C2CCNCC2)c1
MIC (broth dilution; DSM1128): > 64 µg/mL

C[C@H]1[C@H](NC(=O)/C(=N\OC(C)(C)C(=O)O)c2csc(N)n2)C(=O)N1S(=O)(=O)O
MIC (broth dilution; ATCC27853): 2 µg/mL
